Compound activity (PubChem BioAssay)
TAAR1 agonist: human TAAR1 agonism. Q96RJ0. CHO RD-HGA16 TAAR1, Fluo-8 calcium fluorescence; vehicle wells 0%, saturating PEA agonist 100%. activation, % at 3 µM. actives 0.99% (n = 360,000). AID 624467;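 active = activation above the mean activation of all test compounds in the run plus 3 SD, cut at about 38% in these data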
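Test system: RD-HGA16 (CHO) cells co-expressing Gα16 and hTAAR1 / Benchmarks: DMSO vehicle as 0%, PEA at EC100 as 100% / Repeats: no replicates (n 1) / Measure: % activation from peak over basal fluorescence ratio, DMSO-to-PEA scaled / Timing: 17-24 h plating, Fluo-8 75 min 37 °C, 30 min RT / Technique: kinetic Fluo-8 calcium fluorescence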
ANO1 block: mouse TMEM16A channel inhibition, primary screen | Q8BHY3 | HEK293 TMEM16A/YFP iodide influx fluorescence, ionomycin | normalized B-score (activity score, 25-100; higher = stronger inhibition) at 10 µM | actives 1.2% (n = 310,000);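 active = ratio plate-corrected score three or more library SD toward inhibition, starting fluorescence score within five deviations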;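 also: score derived from kinetic fluorescence span divided by baseline fluorescence per well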
TAAR1 antag: human TAAR1 antagonism; CHO RD-HGA16 TAAR1, Fluo-8 calcium fluorescence, antagonist; actives 1.5% (n = 360,000); inhibition, % at 3 µM;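 active = inhibition above a per-plate cutoff, the mean inhibition of test compounds on that plate plus 3 SD, cut at about 49% in these data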;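 also: 0% = DMSO plus EC80 beta-PEA response and 100% = DMSO alone without agonist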
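Assay system: RD-HGA16 CHO cells with stable hTAAR1 and Gα16 / Reagent: EC80 β-phenethylamine stimulus / Doses: 3 µM, single point / Timing: dye loading 75 min at 37 °C, then 30 min room temperature / Measured by: Fluo-8 intracellular calcium dye fluorescence, real-time kinetic reads / Controls: vehicle wells and EC80 agonist wells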
CRFR2-BP ag: agonists of human CRF-binding protein/CRF-R2 receptor complex; HEK293 CRF-R2/CRF-BP, calcium dye fluorescence (FLIPR); percent of saturating CRF peptide response; activation, % at 13.2 µM; actives 0.46% (n = 350,000); AID 588473;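 active = activation of at least 50%, plus an integration ratio under a set limit after plate pattern correction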;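 also: plate controls were neutral control wells without compound for no effect and CRF at EC100 for full effect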
CRFBP-R2 block: blocks CRF-induced signaling of the CRF-BP/CRF-R2 complex; inhibition, % at 11.8 µM; actives 0.59% (n = 350,000); HEK293 CRF-R2/CRF-BP, CRF-induced calcium fluorescence;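 active = inhibition of the ligand-induced calcium signal above about 50% at the single tested concentration, limit read from the data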
ANO1 activ: activates or potentiates the mouse TMEM16A chloride channel | Q8BHY3 | actives 0.3% (n = 340,000) | B-score at 10 µM | HEK293 TMEM16A/YFP-H148Q/I152L, iodide quench fluorescence; stronger effect = lower value;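 active = fluorescence-ratio B-score plate-corrected deviation score at least 3 library SD below zero, with starting fluorescence score within 5 deviations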;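 also: channel opened by trigger with iodide after compound preincubation; score built on the fluorescence ratio of max minus min over baseline; more negative score means more quench and so TMEM16A activation or potentiation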
An asterisk follows results filed as active; i = inactive; . = not tested or not shown. Hits are enriched below; roughly 3.9% of the tested compounds scored in any of these assays.

SMILES	TAAR1 agonist	ANO1 block	TAAR1 antag	CRFR2-BP ag	CRFBP-R2 block	ANO1 activ
COc1cc(C(=O)NNC(=S)NC(=O)c2ccc(F)cc2)cc(OC)c1OC	37	i	-8	13	0	i
COc1cc(NC(=S)NCc2ccco2)cc(OC)c1	0	i	-8	-4	96*	i
CNC(=O)c1[nH]cnc1C(=O)N[C@@H](Cc1ccccc1)C(=O)OCc1ccccc1	13	i	59*	-1	12	i
CC(=Nc1ccc(O)cc1)c1sc2ccccc2c1O	16	i	19	27	-21	i
Cc1nnc(NC(=O)CCn2cnc3ccccc3c2=O)s1	0	i	-5	0	-8	i
CSCCC(C(=O)NC1CCCC1)n1c(C2CCCC2)nc2ccccc21 (configuration not stated)	-1	.	-44	.	.	.
CCOc1ccc(-c2ccc(/C=C3/C(=N)N4C=CSC4=NC3=O)o2)c([N+](=O)[O-])c1	5	i	5	1	15	i
O=C1NC[C@H](c2ccccc2)OC(=O)[C@H](Cc2ccc(F)cc2)CC/C=C/C[C@H]1CC(=O)N(CCO)Cc1ccccc1	41*	.	62*	-2	-12	i
O=C(CN1CCN(CC(=O)Nc2cccc(F)c2)CC1)Nc1ccc(-c2ccccc2)cc1	5	i	7	0	-6	i
Cc1ccccc1OC1C(=O)N(Cc2ccc3c(c2)OCO3)C1c1sccc1C (configuration not stated)	12	i	57*	2	27	i
O=Cc1c(N2CCN(CCO)CC2)nc2ccccn2c1=O	0	i	-1	128*	-85	i
COc1ccc(C(=O)NCCS(=O)(=O)N(C)C2CCCCC2)cc1	1	i	-16	37	51*	i
COC(=O)Cc1ccc(NC(=O)c2ccc(C(C)(C)C)cc2)cc1	3	100*	-14	3	-46	i
Cc1ccc(CN(C)C(=O)CCc2c[nH]c3ccccc23)o1	-1	i	-13	-2	57*	i
CCOCCCn1c(=S)[nH]c2cc(C(=O)NCC(OC)OC)ccc2c1=O	2	i	-13	1	3	i
COC(=O)c1sc(NC(=O)c2ccc([N+](=O)[O-])o2)c(C#N)c1C	3	i	-15	41	74*	i
Cc1ccc(NC(=O)CN(C)C(=O)c2cc(-c3ccco3)nc3ccccc23)cc1	11	i	1	0	10	i
Cc1[nH]c(=O)c(C#N)cc1-c1csc(-c2ccccc2)n1	1	i	2	-6	51*	i
COc1ccc2c(ccc[n+]2[O-])c1	1	.	-12	-4	19	i
C=C(C)C(=O)Nc1cccc(C2=NOC3(C2)C[C@H](C(N)=O)N(C(=O)c2ccccc2C(=O)c2ccccc2)C3)c1 (some centres not stated)	6	i	-9	1	-10	i
COc1ccc(NC(=O)C2c3ccccc3OCC(=O)N2CC(F)(F)F)cc1 (configuration not stated)	4	.	-16	.	.	.
CC1CCc2nc3ccccc3c(C(=O)OCC(=O)N3CCc4ccccc43)c2C1 (configuration not stated)	1	i	26	2	-20	i
CCN1C(=O)C(CC(=O)Nc2ccc(F)cc2)N(CCCN2CCN(c3ccc(F)cc3)CC2)C1=S (configuration not stated)	30	i	53*	26	-44	i
COc1ccc(CNC(=O)CN2CCN(c3ccc(F)cc3)CC2)cc1	2	i	-5	-2	58*	i
CCn1cc(C(=O)OCC(=O)c2cc(C)n(-c3ccc(OC(F)F)cc3)c2C)c(=O)c2ccc(C)nc21	-1	i	6	-2	60*	i
SMILES	TAAR1 agonist	ANO1 block	TAAR1 antag	CRFR2-BP ag	CRFBP-R2 block	ANO1 activ
C=CCC[C@H](Cc1ccc(F)cc1)C(=O)OC[C@H](Cc1c[nH]c2ccccc12)NC(=O)[C@H](CC=C)CC(=O)N(CCO)Cc1ccccc1	2	.	29	-1	0	i
Cc1cccc2sc(NNC(=O)c3ccc(S(=O)(=O)N4CCCC(C)C4)cc3)nc12 (configuration not stated)	5	25*	9	2	-20	i
CC1CCCCC1NC(=O)CSc1nnc(-c2ccccc2)n1N (configuration not stated)	2	i	11	4	-38	.
Cc1ccc(-c2ccc(CN3C(CC(C)C)C(=O)N(Cc4cn(CCC5OCCCO5)nn4)CCS3(=O)=O)cc2)cc1 (configuration not stated)	10	.	58*	0	9	.
O=C(Cn1nc(-c2ccc(Cl)cc2)ccc1=O)NCC1CCCO1 (configuration not stated)	-1	i	-3	0	20	-17*
CN(CC(=O)Nc1ccc(Cl)c(C(F)(F)F)c1)C(=O)c1cc(=O)c2ccccc2o1	45*	.	15	-1	-9	i
Cc1nn(C(C)(C)C)c(OC(=O)C2CCCC2)c1S(=O)(=O)c1ccccc1	2	.	4	2	5	i
COc1cccc(NC(=S)NC(Cc2ccccc2)c2ccccc2)c1 (configuration not stated)	3	.	19	0	84*	.
CN(C(=O)CS(=O)(=O)c1cn(CC(=O)N2CCCCC2)c2ccccc12)c1ccccc1	1	i	-15	0	2	i
CN(C(=O)c1ccccc1[N+](=O)[O-])c1ccccc1C(=O)NCc1ccccc1	3	i	-2	-2	-10	i
O=C1c2c(O)cccc2Cc2cccc(O)c21	-2	i	104*	6	-7	i
Cc1ccc(NC(=O)Cn2c(=S)[nH]c3ccccc32)cc1	6	i	13	-1	15	i
CCOC(=O)c1csc(NC(=O)CSc2nnnn2-c2ccc(OCC)cc2)n1	40*	.	2	20	-10	i
Cc1ccc(S(=O)(=O)N2[C@@H](c3ccccc3F)C(C(=O)O)=CC[C@H]2c2ccc(C(C)C)cc2)cc1	1	100*	18	-1	5	i
Cc1cc(NC(=O)CSCC(=O)Nc2ccc(C)c(C)c2)no1	2	.	-17	-1	-1	i
COCCN(CCOC)c1nc(-c2ccccc2)nc2ccccc12	9	i	56*	2	-11	i
Clc1ccc(C=NNc2ccccn2)c(Cl)c1	1	.	9	-1	4	i
COc1cc(NC(=O)CSc2ncnc3sc4c(c23)CCC(C)C4)c(C(=O)O)cc1OC (configuration not stated)	-3	i	0	-2	3	i
